Assay [1] deals with Serine/threonine-protein kinase Chk2 (Homo sapiens), O96017 [R145W]. Description: Inhibition of recombinant human CHK2 R145W mutant (5 to end residues) at 1 uM using KKKVSRSGLYRSPSMPENLNRPR as substrate measured after 40 mins in presence of [gamma33P]ATP by scintillation counting method relative to control. Put shortly: (§1)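 Single-point inhibition at 1 µM was measured in the Eurofins KinaseProfiler panel. Values are the mean of two independent experiments.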

Assay [2] concerns the target CDC7/Cyclin B1 (Homo sapiens) (UniProt P14635+O00311). Description: Inhibition of recombinant full-length human CDC7/cyclinB1 at 1 uM using Histone H1 as substrate measured after 120 mins in presence of [gamma33P]ATP by scintillation counting method relative to control. Type of assay: protein-complex assay.
Assay [3] has as its target Protein-tyrosine kinase 2-beta (Homo sapiens) (UniProt Q14289). Description: Inhibition of recombinant full-length human Pyk2 at 1 uM using poly(Glu, Tyr) 4:1 as substrate measured after 40 mins in presence of [gamma33P]ATP by scintillation counting method relative to control.
For assay [4], the system named is A549. Description: Induction of cell cycle arrest in human A549 cells assessed as increase in accumulation of cells at G2/M phase at 1 uM after 24 hrs by propidium iodide/RNase staining based flow cytometric analysis. It is filed as functional. The method in brief: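 A549 and H1299 plated at 5×10^5 cells/mL in 6-well plates, treated after adherence for 24 h. Washed with PBS, fixed overnight in ice-cold 75% ethanol, stained with propidium iodide plus RNase A for 30 min at 37 °C, analysed by flow cytometry for phase distribution. Means ± SD, three independent experiments.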
In general terms: In flow cytometry, cells or beads pass a laser one at a time.

Assay [5] deals with Protein kinase C gamma type (Homo sapiens) (UniProt P05129). Description: Inhibition of recombinant full-length human PKCgamma at 1 uM using histone H1 as substrate measured after 40 mins in presence of [gamma33P]ATP by scintillation counting method relative to control.
For assay [6], the target named is Serine/threonine-protein kinase Nek2 (Homo sapiens) (UniProt P51955). Description: Inhibition of recombinant full-length human NEK2 at 1 uM using myelin basic protein as substrate measured after 40 mins in presence of [gamma33P]ATP by scintillation counting method relative to control.
Sequence of Serine/threonine-protein kinase Nek2 (Homo sapiens) (P51955 whole entry): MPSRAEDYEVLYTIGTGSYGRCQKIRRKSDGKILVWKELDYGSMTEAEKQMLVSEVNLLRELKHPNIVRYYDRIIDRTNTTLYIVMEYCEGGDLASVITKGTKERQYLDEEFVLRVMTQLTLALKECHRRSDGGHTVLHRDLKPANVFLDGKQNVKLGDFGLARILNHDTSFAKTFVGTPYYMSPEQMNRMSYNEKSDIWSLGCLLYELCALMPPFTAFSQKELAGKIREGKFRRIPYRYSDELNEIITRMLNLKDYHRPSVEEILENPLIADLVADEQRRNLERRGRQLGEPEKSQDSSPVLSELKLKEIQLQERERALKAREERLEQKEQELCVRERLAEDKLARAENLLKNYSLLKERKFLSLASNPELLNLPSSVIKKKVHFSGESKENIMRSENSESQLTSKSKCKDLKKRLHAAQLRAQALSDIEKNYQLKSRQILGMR
The species entered for assay [7] is Homo sapiens. Description: Inhibition of recombinant human ARAF Y301D/Y302D mutant (273 to end residues) at 1 uM using myelin basic protein as substrate measured after 40 mins in presence of [gamma33P]ATP by scintillation counting method relative to control.
The target in assay [8] is Phosphatidylinositol 5-phosphate 4-kinase type-2 alpha (Homo sapiens) (UniProt P48426). The experiment in a line: Inhibition of recombinant full-length human PIP4K2alpha at 1 uM using phosphatidylinositol 5-phosphate as substrate measured after 40 mins by HTRF assay relative to control. Background: In TR-FRET formats the signal depends on donor and acceptor labels being close together.

Assay [9] concerns the target Serine/threonine-protein kinase SBK1 (Homo sapiens) (UniProt Q52WX2). Description: Inhibition of recombinant full-length human SBK1 at 1 uM using KKLRRTLSVA as substrate measured after 120 mins in presence of [gamma33P]ATP by scintillation counting method relative to control.
For assay [10], the target named is Serine/threonine-protein kinase STK11 (Homo sapiens) (UniProt Q15831). The experiment in a line: Inhibition of recombinant full-length human LKB1 at 1 uM using LSNLYHQGKFLQTFCGSPLYRRR as substrate measured after 40 mins in presence of [gamma33P]ATP by scintillation counting method relative to control.
Sequence of Serine/threonine-protein kinase STK11 (Homo sapiens) (Q15831 whole entry): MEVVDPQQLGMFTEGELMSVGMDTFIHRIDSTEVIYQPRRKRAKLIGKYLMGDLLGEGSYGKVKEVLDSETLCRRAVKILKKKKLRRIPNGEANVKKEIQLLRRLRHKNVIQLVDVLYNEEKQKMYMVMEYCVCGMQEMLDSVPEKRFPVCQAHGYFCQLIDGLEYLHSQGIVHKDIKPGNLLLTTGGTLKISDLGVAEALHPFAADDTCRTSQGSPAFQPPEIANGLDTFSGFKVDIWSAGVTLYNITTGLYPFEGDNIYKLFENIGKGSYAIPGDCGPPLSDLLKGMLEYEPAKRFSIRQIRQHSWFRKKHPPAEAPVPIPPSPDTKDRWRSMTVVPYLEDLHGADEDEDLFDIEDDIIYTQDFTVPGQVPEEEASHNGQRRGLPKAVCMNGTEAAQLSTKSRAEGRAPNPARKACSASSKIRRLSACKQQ
Assay [11] concerns Glycogen synthase kinase-3 beta (Homo sapiens), P49841 [UNDEFINED MUTATION]. The experiment in a line: Inhibition of human recombinant GSK3beta H350L mutant (2 to end residues) at 1 uM using YRRAAVPPSPSLSR as substrate incubated for 40 mins in presence of [gamma-33P]ATP at Km concentration by radiometric assay relative to control. The method in brief:
as §1

Assay [12] deals with Vascular endothelial growth factor receptor 1 (Homo sapiens) (UniProt P17948). The experiment in a line: Inhibition of recombinant human Flt1 (783 to end residues) at 1 uM using KKKSPGEYVNIEFG as substrate measured after 40 mins in presence of [gamma33P]ATP by scintillation counting method relative to control.
Assay [13] deals with A549. Description: Induction of apoptosis in human A549 cells assessed as decrease in Bcl-2 protein expression at 0.25 to 1 uM after 24 hrs by Western blot analysis. It is filed as functional, cell-based. Put shortly:
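A549 or H1299 cells exposed to the indicated concentrations for 24 h. Protein extracts then immunoblotted for apoptosis-pathway proteins (Bcl2, Bim, cleaved caspase 3).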
A general note: Immunoblotting shows a protein as a band on a membrane.

Assay [14] addresses Serine/threonine-protein kinase 32B (Homo sapiens) (UniProt Q9NY57). Description: Inhibition of recombinant full-length human STK32B at 1 uM using casein as substrate measured after 120 mins in presence of [gamma33P]ATP by scintillation counting method relative to control.
Assay [15] concerns the target Serine/threonine-protein kinase DCLK3 (Homo sapiens) (UniProt Q9C098). The experiment in a line: Inhibition of recombinant human DCAMKL3 (345 to end residues) at 1 uM using KKLNRTLSFAEPG as substrate measured after 40 mins in presence of [gamma33P]ATP by scintillation counting method relative to control.
In assay [16] the target is Mitogen-activated protein kinase kinase kinase 3 (Homo sapiens) (UniProt Q99759). The experiment in a line: Inhibition of full-length recombinant human MEKK3 at 1 uM using myelin basic protein as substrate measured after 120 mins in presence of [gamma33P]ATP by scintillation counting method relative to control. The method in brief:
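Percent inhibition of kinase activity at a single compound concentration, measured by the outsourced Eurofins KinaseProfiler panel. Values are the mean of two independent experiments.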

Assay [17] concerns CCRF-CEM. The experiment in a line: Antiproliferative activity against human CCRF-CEM cells assessed as inhibition of cell viability after 72 hrs by CCK-8 assay. It is filed as functional, cell-based. The method in brief:
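Cells kept at 37 °C, 5% CO2 in DMEM or RPMI-1640 with 10% FBS and 1% penicillin/streptomycin, then seeded at 3000 cells/well (adherent) or 10,000 cells/well (suspension). Exposed to a range of concentrations for 72 h. CCK-8 added for 1-4 h before reading A450. […] Three independent experiments.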

The target in assay [18] is Serine/threonine-protein kinase PLK1 (Homo sapiens) (UniProt P53350). Description: Inhibition of full length human PLK1 at 1 uM using casein as substrate measured after 40 mins in presence of [gamma33P]ATP by scintillation counting method.
Sequence of Serine/threonine-protein kinase PLK1 (Homo sapiens) (P53350 whole entry): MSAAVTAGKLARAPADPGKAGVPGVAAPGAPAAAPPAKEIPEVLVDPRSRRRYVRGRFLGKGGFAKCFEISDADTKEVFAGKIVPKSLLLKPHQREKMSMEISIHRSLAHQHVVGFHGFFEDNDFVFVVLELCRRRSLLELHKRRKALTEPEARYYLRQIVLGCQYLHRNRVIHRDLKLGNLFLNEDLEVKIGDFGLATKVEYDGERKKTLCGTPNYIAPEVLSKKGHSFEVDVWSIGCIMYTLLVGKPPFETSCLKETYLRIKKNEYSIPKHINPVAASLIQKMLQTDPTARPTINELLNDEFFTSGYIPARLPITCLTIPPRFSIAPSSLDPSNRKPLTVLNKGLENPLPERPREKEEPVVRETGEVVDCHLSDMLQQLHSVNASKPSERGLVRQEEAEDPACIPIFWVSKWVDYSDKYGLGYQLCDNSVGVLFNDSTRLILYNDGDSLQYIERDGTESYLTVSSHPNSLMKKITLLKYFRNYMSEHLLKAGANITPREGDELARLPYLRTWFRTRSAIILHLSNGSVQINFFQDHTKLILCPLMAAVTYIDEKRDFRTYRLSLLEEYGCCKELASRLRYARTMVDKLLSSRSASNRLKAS
The test system of assay [19] is Hepatocyte growth factor receptor (Homo sapiens), P08581 [Y1230D]. The experiment in a line: Inhibition of recombinant human MET A1209G/V1290L/Y1248D mutant (974 to end residues) at 1 uM using KKKGQEEEYVFIE as substrate measured after 40 mins in presence of [gamma33P]ATP by scintillation counting method relative to control.
Sequence of Hepatocyte growth factor receptor (Homo sapiens), P08581 [Y1230D] (P08581 whole entry Y1230D, the tested form may be a part): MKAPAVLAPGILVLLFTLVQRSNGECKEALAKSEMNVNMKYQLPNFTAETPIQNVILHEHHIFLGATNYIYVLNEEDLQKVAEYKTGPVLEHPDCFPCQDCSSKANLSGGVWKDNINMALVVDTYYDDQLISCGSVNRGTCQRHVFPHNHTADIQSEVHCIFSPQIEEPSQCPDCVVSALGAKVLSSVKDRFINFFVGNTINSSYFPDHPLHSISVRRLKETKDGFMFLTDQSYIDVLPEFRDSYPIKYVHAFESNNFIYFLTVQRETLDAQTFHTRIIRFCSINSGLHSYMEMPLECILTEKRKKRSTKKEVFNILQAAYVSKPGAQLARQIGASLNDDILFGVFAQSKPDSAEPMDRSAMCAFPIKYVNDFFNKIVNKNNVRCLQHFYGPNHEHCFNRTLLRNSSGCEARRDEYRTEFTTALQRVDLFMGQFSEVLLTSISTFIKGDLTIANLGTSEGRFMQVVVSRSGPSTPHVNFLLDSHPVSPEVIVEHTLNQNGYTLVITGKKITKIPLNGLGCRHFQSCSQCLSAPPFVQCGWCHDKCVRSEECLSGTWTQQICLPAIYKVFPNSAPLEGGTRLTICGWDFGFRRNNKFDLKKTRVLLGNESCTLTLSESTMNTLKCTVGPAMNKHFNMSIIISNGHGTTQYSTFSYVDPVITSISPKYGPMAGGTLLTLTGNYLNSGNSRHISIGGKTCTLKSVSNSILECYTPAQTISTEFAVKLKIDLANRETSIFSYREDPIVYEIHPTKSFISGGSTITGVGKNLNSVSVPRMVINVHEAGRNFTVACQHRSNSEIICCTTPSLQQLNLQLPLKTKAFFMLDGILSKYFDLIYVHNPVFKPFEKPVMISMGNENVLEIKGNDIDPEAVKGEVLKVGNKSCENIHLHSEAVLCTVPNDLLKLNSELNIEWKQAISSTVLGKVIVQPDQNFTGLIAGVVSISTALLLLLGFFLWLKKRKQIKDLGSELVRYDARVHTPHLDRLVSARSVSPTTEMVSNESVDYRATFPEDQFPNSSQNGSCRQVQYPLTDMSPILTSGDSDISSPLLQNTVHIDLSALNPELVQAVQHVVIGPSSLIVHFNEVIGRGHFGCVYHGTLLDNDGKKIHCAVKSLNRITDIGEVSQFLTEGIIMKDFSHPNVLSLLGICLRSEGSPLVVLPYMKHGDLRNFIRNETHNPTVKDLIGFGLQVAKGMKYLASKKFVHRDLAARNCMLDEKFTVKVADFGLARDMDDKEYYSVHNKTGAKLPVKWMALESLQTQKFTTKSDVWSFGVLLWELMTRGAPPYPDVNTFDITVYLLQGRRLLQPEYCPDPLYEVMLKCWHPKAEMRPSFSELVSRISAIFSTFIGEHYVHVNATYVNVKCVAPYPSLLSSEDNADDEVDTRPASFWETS
The target in assay [20] is Bone morphogenetic protein receptor type-2 (Homo sapiens) (UniProt Q13873). The experiment in a line: Inhibition of recombinant human BMPR2 (172 to 734 residues) at 1 uM using myelin basic protein as substrate measured after 120 mins in presence of [gamma33P]ATP by scintillation counting method relative to control.
For assay [21], the target named is Serine/threonine-protein kinase ULK3 (Homo sapiens) (UniProt Q6PHR2). The experiment in a line: Inhibition of recombinant full-length human ULK3 at 1 uM using casein as substrate measured after 40 mins in presence of [gamma33P]ATP by scintillation counting method relative to control.
Sequence of Serine/threonine-protein kinase ULK3 (Homo sapiens) (Q6PHR2 whole entry): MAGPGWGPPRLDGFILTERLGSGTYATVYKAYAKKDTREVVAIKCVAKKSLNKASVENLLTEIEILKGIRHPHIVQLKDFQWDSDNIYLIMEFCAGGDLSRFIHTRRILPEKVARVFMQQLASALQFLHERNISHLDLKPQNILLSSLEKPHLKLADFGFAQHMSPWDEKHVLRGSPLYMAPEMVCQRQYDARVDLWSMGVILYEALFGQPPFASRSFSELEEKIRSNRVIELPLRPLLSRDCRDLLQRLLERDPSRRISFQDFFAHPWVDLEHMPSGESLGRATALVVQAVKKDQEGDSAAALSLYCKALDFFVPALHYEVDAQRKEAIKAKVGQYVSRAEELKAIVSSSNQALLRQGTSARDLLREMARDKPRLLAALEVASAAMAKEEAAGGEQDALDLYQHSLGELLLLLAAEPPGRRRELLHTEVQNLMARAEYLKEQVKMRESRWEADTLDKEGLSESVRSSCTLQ

Drawing on ChEMBL document CHEMBL4376814, “Novel cyclin-dependent kinase 9 (CDK9) inhibitor with suppression of cancer stemness activity against non-small-cell lung cancer” (Eur J Med Chem, 2019), this text covers inhibition, Activity and IC50 for 1 compound.

Calls of active or inactive are those of the source. The rule behind the calls is not given here.

Sequence of Mitogen-activated protein kinase kinase kinase 3 (Homo sapiens) (Q99759 whole entry): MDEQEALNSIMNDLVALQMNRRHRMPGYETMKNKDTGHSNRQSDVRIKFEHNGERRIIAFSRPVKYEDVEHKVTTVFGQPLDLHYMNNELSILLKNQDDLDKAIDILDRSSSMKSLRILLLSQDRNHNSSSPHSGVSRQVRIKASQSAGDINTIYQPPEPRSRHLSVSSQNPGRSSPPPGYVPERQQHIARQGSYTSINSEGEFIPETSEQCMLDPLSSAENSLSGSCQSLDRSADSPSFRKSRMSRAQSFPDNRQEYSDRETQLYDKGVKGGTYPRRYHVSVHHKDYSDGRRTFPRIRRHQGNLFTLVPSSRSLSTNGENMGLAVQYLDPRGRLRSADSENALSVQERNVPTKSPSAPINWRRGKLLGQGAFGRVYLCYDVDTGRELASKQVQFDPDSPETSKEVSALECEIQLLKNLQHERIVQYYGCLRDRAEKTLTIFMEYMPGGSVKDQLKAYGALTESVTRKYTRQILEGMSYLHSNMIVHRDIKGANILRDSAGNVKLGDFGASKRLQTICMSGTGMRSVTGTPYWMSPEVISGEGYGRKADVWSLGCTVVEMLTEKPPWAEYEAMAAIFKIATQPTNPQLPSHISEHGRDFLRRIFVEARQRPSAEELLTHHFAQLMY
Sequence of Serine/threonine-protein kinase SBK1 (Homo sapiens) (Q52WX2 whole entry): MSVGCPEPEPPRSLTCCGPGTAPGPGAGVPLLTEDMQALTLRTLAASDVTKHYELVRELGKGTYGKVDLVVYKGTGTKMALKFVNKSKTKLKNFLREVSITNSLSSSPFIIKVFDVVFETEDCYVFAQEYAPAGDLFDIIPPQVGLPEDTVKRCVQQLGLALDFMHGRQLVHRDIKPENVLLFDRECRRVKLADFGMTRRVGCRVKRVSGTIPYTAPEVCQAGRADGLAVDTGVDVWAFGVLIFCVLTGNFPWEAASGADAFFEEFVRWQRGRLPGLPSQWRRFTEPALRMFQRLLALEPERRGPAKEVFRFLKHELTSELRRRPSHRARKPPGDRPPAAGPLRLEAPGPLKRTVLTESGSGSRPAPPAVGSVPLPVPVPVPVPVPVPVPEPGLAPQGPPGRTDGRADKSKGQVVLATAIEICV
Sequence of Serine/threonine-protein kinase Chk2 (Homo sapiens), O96017 [R145W] (O96017 whole entry R145W): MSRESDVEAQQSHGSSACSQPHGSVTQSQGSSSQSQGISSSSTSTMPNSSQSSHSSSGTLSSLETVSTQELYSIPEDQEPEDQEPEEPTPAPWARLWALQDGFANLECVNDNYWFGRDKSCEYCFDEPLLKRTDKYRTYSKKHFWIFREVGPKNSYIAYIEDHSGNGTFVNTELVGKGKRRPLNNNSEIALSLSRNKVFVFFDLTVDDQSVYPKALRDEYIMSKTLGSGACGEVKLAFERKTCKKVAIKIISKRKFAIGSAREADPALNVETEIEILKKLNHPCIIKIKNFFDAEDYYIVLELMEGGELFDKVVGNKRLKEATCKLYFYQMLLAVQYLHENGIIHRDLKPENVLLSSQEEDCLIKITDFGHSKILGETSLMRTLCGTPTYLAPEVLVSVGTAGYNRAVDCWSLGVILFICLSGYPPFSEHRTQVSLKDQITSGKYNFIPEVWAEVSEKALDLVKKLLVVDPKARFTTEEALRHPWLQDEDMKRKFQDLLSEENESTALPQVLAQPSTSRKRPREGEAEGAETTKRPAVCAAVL

As a reminder, the inhibition is the change of the read-out against control, counted positive when it falls. As usually defined, the IC50 is the concentration that inhibits the measured activity by half. As for `CN(C)C(=O)c1cc2cnc(Nc3ccc(NC(=O)CCCCCCCN=C=S)cc3)nc2n1C1CCCC1`, the inhibition in assay [1] is 52%; in assay [2] it was 75%; in assay [3], 46%; in assay [5], 86%; in [6], 13%; in [7], -1%. The inhibition in [8] came out at 0%; in assay [9], 88%; in assay [10], 0%; in [11] it was 32%; in assay [12], 71%; in assay [14], 49%. In addition, the inhibition in assay [15] was 9%; in assay [16] it was 66%; in [18], -2%; in assay [19] it was 68%; in [20] it was 73%; in [21], 9%. In addition, the outcome in assay [4] and in [13] was Active. In addition, the 50% inhibitory concentration (IC50) in [17] was > 10 µM.
